Consider five molecules from ChEMBL document CHEMBL2375268, “Design, synthesis and antiproliferative properties of some new 5-substituted-2-iminobenzimidazole derivatives” (Eur J Med Chem, 2013).

For one experiment, the system named is HeLa. Nature of the experiment: Antiproliferative activity against human HeLa cells after 24 hrs by MTS assay. The experiment is classed as functional, cell-based. The gist of the method:
(§1)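 Compounds taken up in DMSO at 0.5 mg/ml stock, then diluted 1:10, 1:100, 1:1000 and 1:10 000. Cells exposed 24 h; cells in unmodified medium served as control. MTS added, 4 h at 37 °C in 5% CO2/95% air, absorbance read at 490 nm. Viability given as % of untreated control per concentration, mean of three independent assays. IC50 (cancer lines) or EC50 (Lep-3) derived from plotted curves.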

The next experiment concerns HT-29. Kind of experiment: Antiproliferative activity against human HT-29 cells after 24 hrs by MTS assay. The conditions noted are these: HT-29, 24 h. The experiment is classed as functional, cell-based. Put shortly: as §1
(Tetrazolium dyes change colour on reduction, which living cells bring about.)

The test system of the next experiment is MDA-MB-231. Kind of experiment: Antiproliferative activity against human MDA-MB-231 cells after 24 hrs by MTS assay. The experiment is classed as functional, cell-based. The conditions noted are these: MDA-MB-231, 24 h. The gist of the method:
as §1

A short description of experiment [1]: Antiproliferative activity against human LEP-3 cells after 24 hrs by MTS assay. The class given is cell-based. The conditions noted are these: LEP-3, 24 h. Put shortly: as §1
In another experiment the test system is HepG2. Nature of the experiment: Antiproliferative activity against human HepG2 cells after 24 hrs by MTS assay. The conditions noted are these: HepG2, 24 h. The class given is functional, cell-based. Put shortly:
as §1

On to `N#CCCCCn1c(=N)n(CCCCC#N)c2cc(C(=O)c3ccccc3)ccc21`, for which the EC50 amounted to 0.015 nM with HeLa; 46.7 nM in the experiment on HT-29; 119 nM with MDA-MB-231; 68 nM in experiment [1]; 94.1 nM in the experiment on HepG2.

Consider `N=c1n(CC(=O)N/N=C/c2ccc(F)cc2)c2ccc([N+](=O)[O-])cc2n1CC(=O)N/N=C/c1ccc(F)cc1`, for which the IC50 was 117 nM in the experiment with HeLa and 7.27 nM in the experiment on HepG2. The EC50 was determined as 24.5 nM in the experiment with HT-29, 17 nM with MDA-MB-231 and 12.2 nM in experiment [1].

As to `N=c1n(CC(=O)N/N=C/c2ccc3c(c2)OCO3)c2ccc(C(=O)c3ccccc3)cc2n1CC(=O)N/N=C/c1ccc2c(c1)OCO2`, the figures for the concentration for a half-maximal effect (EC50) (with HeLa; in experiment [1]; in the experiment on HepG2) were 0.25 nM, 0.21 nM and 10.2 nM, respectively. Further, the IC50 is 2.83 nM with HT-29 and 6.2 nM with MDA-MB-231.

Turning to `CCOC(=O)Cn1c(=N)n(CC(=O)OCC)c2cc(C(=O)c3ccccc3)ccc21`, the concentration for half-maximal inhibition (IC50) in the experiment with HT-29 came out at 0.64 nM. Moreover, the EC50 in the experiment on MDA-MB-231 is 0.28 nM; in experiment [1], 73 nM; in the experiment with HepG2, 70.1 nM.

As for `CCCCn1c(=N)n(CCCC)c2cc([N+](=O)[O-])ccc21`, the EC50 stood at 158 nM in the experiment with HeLa; 177 nM in the experiment on HT-29; 86 nM with MDA-MB-231; 114 nM in experiment [1]; 142 nM with HepG2.

The term EC50 denotes the concentration at which the effect is half-maximal. Higher therefore signals a less potent agent. What is called IC50 is the concentration needed to halve the response being measured.
